The assay concerns the target Melanocortin receptor 4 (Mus musculus, UniProt P56450). Kind of assay: Effective concentration for mouse Melanocortin-4 receptor. The method, boiled down: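 HEK-293 cells stably expressing mouse melanocortin receptors (G418-selected) were transiently transfected with a CRE/β-galactosidase reporter. Lysates were incubated with ONPG at 37° and read at OD405. Signals were normalized to relative protein (OD595) and to forskolin response. EC50 came from nonlinear least-squares fits of duplicate experiments in quadruplet or more.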

Each structure is given as a SMILES string.

The term EC50 denotes the concentration giving half of the maximal effect.

Chain of Melanocortin receptor 4 (P56450 whole entry): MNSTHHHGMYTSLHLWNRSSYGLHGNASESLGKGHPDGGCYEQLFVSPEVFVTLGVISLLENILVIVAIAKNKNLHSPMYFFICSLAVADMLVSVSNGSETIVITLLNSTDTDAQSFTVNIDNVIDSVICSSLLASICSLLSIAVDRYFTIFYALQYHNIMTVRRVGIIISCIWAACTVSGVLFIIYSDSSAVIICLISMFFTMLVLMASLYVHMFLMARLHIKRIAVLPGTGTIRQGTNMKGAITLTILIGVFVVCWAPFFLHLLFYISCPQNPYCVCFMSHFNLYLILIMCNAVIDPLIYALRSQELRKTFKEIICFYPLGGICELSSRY

For the compound `C[C@@H]1NC(=O)[C@H](CC(N)=O)NC(=O)[C@H](Cc2c[nH]c3ccccc23)NC(=O)[C@H](CCCNC(=N)N)NC(=O)[C@@H](Cc2cccc3ccccc23)NC(=O)[C@H](Cc2cnc[nH]2)NC(=O)[C@@H](NC(=O)[C@@H](N)Cc2ccc(O)cc2)CC(=O)N([C@@H](Cc2ccc(O)cc2)C(N)=O)C(C)(C(=O)O)NC(=O)[C@H](Cc2ccccc2)NC1=O` (some centres not stated), a half-maximal effect (EC50) was put at 0.57 nM. As for `C[C@@H]1NC(=O)[C@H](CC(N)=O)NC(=O)[C@H](Cc2c[nH]c3ccccc23)NC(=O)[C@H](CCCNC(=N)N)NC(=O)[C@@H](Cc2ccc(-c3ccccc3)cc2)NC(=O)[C@H](Cc2cnc[nH]2)NC(=O)[C@@H](NC(=O)[C@@H](N)Cc2ccc(O)cc2)CC(=O)N([C@@H](Cc2ccc(O)cc2)C(N)=O)C(C)(C(=O)O)NC(=O)[C@H](Cc2ccccc2)NC1=O` (some centres not stated), the midpoint of the response, the EC50, lay at 0.57 nM.

Source of the values: BindingDB's records for doi:10.1021/jm049010r (University of Florida, 2005).
